Laboratory results taken from the array DNA melting data of Ke et al. (doi:10.1101/2024.01.08.574731).

Legend:
[1] = folding enthalpy; higher = less favourable; fluorescence melt of hairpins on a sequencing array, two-state fit; conditions: sodium 0.088 M
How it was run: (§1)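 Cy3 fluorescence of library hairpins on a sequenced MiSeq flow cell, with annealed Cy3 and quencher oligos, was imaged in 50 mM Na-HEPES pH 8.0, 25 mM NaCl in 2.5 °C steps up to 60 °C. Signals were normalised to pre-quench Cy3 and to control variants. Melting temperature and folding enthalpy came from bootstrapped two-state fits, inverse-variance combined over four replicates. Fitted temperatures were raised by 9.35 °C to match UV melts.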

[2] = melting temperature; fluorescence melt of hairpins on a sequencing array, two-state fit, raised by 9.35 °C to match UV melts; conditions: sodium 0.088 M
How it was run: as §1

Sequence: GGAGAAGGAAACTTCCCC ((.((((....)))).))
- folding enthalpy [1]: -70.2 kJ/mol
- Tm [2]: 35.2 °C

Sequence: GAAACCGAAAGGTGGTTC ((((((....)))..)))
- folding enthalpy [1]: -49.2 kJ/mol
- Tm [2]: 32.3 °C

Sequence: GGAATCCGAAAGGAGTCC (((.(((....))).)))
- folding enthalpy [1]: -178 kJ/mol
- Tm [2]: 55.8 °C

Sequence: GCCGCGCGAAAGCTCAGC ((.(.((....)).).))
- folding enthalpy [1]: -45 kJ/mol
- Tm [2]: 35.1 °C

Sequence: GCGGACGAAAGTCGGCGC ((((((....)))..)))
- folding enthalpy [1]: -112 kJ/mol
- Tm [2]: 68 °C

Sequence: GTAGTCCGAAAGGATTAC (((.(((....))).)))
- folding enthalpy [1]: -144 kJ/mol
- Tm [2]: 49.4 °C

Sequence: GCTGTCGAAAGACACAGC ((((((....)))..)))
- folding enthalpy [1]: -61.4 kJ/mol
- Tm [2]: 48.3 °C

Sequence: GATCATACGCATGATC ((((((....))))))
- folding enthalpy [1]: -155 kJ/mol
- Tm [2]: 48 °C

Sequence: GTGAGCGAAAGCTCCAC ((((((....))).)))
- folding enthalpy [1]: -47.2 kJ/mol
- Tm [2]: 48.3 °C

Sequence: GTACACCGAAAGGTTTAC (((.(((....))).)))
- folding enthalpy [1]: -128 kJ/mol
- Tm [2]: 42 °C

Sequence: GATCCCAATGGGGATC ((((((....))))))
- folding enthalpy [1]: -139 kJ/mol
- Tm [2]: 60.7 °C

Sequence: GATCGTTTAAACGATC ((((((....))))))
- folding enthalpy [1]: -205 kJ/mol
- Tm [2]: 56.1 °C

Sequence: GATCATTATGATGATC ((((((....))))))
- folding enthalpy [1]: -183 kJ/mol
- Tm [2]: 48.6 °C

Sequence: GATCGGCACCCCGATC ((((((....))))))
- folding enthalpy [1]: -133 kJ/mol
- Tm [2]: 56.6 °C

Sequence: GAGTCACGAAAGTGTCTC (((.(((....))).)))
- folding enthalpy [1]: -126 kJ/mol
- Tm [2]: 49.8 °C

Sequence: GCGGAGCCCGC ((((...))))
- folding enthalpy [1]: -47.2 kJ/mol
- Tm [2]: 49.4 °C

Sequence: GCTAGTACGAAAGTAAGC (((..(((....))))))
- folding enthalpy [1]: -61.4 kJ/mol
- Tm [2]: 28.2 °C

Sequence: GGGATAACGAAAGTTCCC (((..(((....))))))
- folding enthalpy [1]: -112 kJ/mol
- Tm [2]: 42.4 °C

Sequence: GTAAAGCGAAAGCTTAC (((.(((....))))))
- folding enthalpy [1]: -53.6 kJ/mol
- Tm [2]: 42.6 °C

Sequence: GATCCATGCATGGATC ((((((....))))))
- folding enthalpy [1]: -178 kJ/mol
- Tm [2]: 58.8 °C

Sequence: GAGTATGGAAACATGCTC (((.(((....))).)))
- folding enthalpy [1]: -143 kJ/mol
- Tm [2]: 46.8 °C

Sequence: CGCCCGGAAACGGGAGCG ((((((....)))..)))
- folding enthalpy [1]: -64.1 kJ/mol
- Tm [2]: 55.3 °C

Sequence: GCTGTTGGAAACGATAGC (((.(.(....).).)))
- folding enthalpy [1]: -87.6 kJ/mol
- Tm [2]: 32 °C

Sequence: GATCCCAAGCGGGATC ((((((....))))))
- folding enthalpy [1]: -136 kJ/mol
- Tm [2]: 60.6 °C

Sequence: GCGTCAGAACGC ((((....))))
- folding enthalpy [1]: -99 kJ/mol
- Tm [2]: 52 °C

Sequence: GATCGGCGACCGATC ((((((...))))))
- folding enthalpy [1]: -143 kJ/mol
- Tm [2]: 56.4 °C

Sequence: GCTTGCGAAAGCAGCAGC ((((((....)))..)))
- folding enthalpy [1]: -47.9 kJ/mol
- Tm [2]: 46.4 °C

Sequence: GCGGGGGGAAACCCCTGC ((.((((....)))).))
- folding enthalpy [1]: -133 kJ/mol
- Tm [2]: 61.9 °C

Sequence: GCTTTCCGAAAGGACAGC (((.(((....))).)))
- folding enthalpy [1]: -149 kJ/mol
- Tm [2]: 49.9 °C

Sequence: GTGAAACGAAAGTTACAC (((.(((....))).)))
- folding enthalpy [1]: -124 kJ/mol
- Tm [2]: 46.2 °C

Sequence: GCGGTGGACCGC ((((....))))
- folding enthalpy [1]: -111 kJ/mol
- Tm [2]: 59.6 °C

Sequence: GATCTGCCTTCAGATC ((((((....))))))
- folding enthalpy [1]: -128 kJ/mol
- Tm [2]: 49 °C

Sequence: GTGGACACGAAAGTGCAC (((..(((....))))))
- folding enthalpy [1]: -75.8 kJ/mol
- Tm [2]: 45 °C

Sequence: GCATATCGAAAGATGTGC (((.(((....))).)))
- folding enthalpy [1]: -153 kJ/mol
- Tm [2]: 55.4 °C

Sequence: GCGCAGCGAAAGCAGAGC ((.(.((....)).).))
- folding enthalpy [1]: -65.5 kJ/mol
- Tm [2]: 54.6 °C

Sequence: TTGGGGAAACCCAA (((((....)))))
- folding enthalpy [1]: -72.6 kJ/mol
- Tm [2]: 43.4 °C

Sequence: GATCCCCGTAGGGATC ((((((....))))))
- folding enthalpy [1]: -86.3 kJ/mol
- Tm [2]: 61.9 °C

Sequence: GGCGACGAAAGTCAGCC ((((((....))).)))
- folding enthalpy [1]: -118 kJ/mol
- Tm [2]: 65.6 °C

Sequence: GATCGTGCGACGATC ((((((...))))))
- folding enthalpy [1]: -161 kJ/mol
- Tm [2]: 56.8 °C

Sequence: GTAGTGGGAAACCGCTAC ((((.((....)).))))
- folding enthalpy [1]: -204 kJ/mol
- Tm [2]: 51.5 °C

Sequence: GATCCCAAAGGGGATC ((((((....))))))
- folding enthalpy [1]: -133 kJ/mol
- Tm [2]: 57.3 °C

Sequence: GCATTAACGAAAGTTTGC (((..(((....))))))
- folding enthalpy [1]: -66.8 kJ/mol
- Tm [2]: 33.6 °C

Sequence: GATTCCGAAAGGAAAATC ((((((....)))..)))
- folding enthalpy [1]: -58.5 kJ/mol
- Tm [2]: 32.3 °C

Sequence: GATCCCTCGTGGGATC ((((((....))))))
- folding enthalpy [1]: -168 kJ/mol
- Tm [2]: 62.2 °C

Sequence: GCTCAACGAAAGTTTAGC (((.(((....))).)))
- folding enthalpy [1]: -118 kJ/mol
- Tm [2]: 44.5 °C

Sequence: GATCTTCCGAAAGATC ((((((....))))))
- folding enthalpy [1]: -124 kJ/mol
- Tm [2]: 43.2 °C

Sequence: GATGGACGAAAGTCATC (((.(((....))))))
- folding enthalpy [1]: -75 kJ/mol
- Tm [2]: 45.7 °C
